{"source": "paper PMC7312786", "about": "(Biochemistry, 2018)", "key": {"hpol ε": {"target": "T1, hpol ε (Homo sapiens, UniProt Q07864, D275A/E277A)", "T1 sequence (Q07864 1-1189 D275A/E277A limits assumed)": "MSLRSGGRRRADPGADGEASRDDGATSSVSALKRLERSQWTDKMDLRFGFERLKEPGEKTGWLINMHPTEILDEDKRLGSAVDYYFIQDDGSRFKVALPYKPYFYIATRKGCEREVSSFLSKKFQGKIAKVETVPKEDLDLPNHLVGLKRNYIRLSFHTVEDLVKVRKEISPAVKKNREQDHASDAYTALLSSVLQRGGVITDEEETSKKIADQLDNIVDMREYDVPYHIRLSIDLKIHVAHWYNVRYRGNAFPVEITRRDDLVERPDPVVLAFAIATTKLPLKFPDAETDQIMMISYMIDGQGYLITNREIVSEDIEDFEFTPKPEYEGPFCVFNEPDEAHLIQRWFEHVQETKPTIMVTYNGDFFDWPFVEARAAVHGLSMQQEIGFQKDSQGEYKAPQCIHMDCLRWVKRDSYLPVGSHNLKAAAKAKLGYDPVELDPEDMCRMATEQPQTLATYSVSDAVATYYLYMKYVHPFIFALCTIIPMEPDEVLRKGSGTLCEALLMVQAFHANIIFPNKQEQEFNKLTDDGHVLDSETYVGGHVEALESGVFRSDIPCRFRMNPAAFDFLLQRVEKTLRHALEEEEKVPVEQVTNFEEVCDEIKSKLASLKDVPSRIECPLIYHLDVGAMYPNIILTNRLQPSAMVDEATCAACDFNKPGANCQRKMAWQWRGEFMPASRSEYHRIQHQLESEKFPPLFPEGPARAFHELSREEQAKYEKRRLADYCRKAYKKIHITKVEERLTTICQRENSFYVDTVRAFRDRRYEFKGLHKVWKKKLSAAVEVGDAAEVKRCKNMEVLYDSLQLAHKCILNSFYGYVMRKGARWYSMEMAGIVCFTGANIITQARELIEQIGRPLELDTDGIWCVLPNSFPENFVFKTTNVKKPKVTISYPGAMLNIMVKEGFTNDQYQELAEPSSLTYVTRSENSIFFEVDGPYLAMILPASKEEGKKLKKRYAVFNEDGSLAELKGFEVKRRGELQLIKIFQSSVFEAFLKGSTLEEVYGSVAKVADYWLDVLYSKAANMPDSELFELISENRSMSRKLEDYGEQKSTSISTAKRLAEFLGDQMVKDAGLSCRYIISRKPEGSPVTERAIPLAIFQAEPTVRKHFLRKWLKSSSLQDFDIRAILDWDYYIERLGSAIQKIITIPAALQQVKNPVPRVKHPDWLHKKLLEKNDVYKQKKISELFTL", "assay": "Fluorescence-based pol activity assay, hpol ε", "format": "biochemical"}, "Dpo1": {"target": "T2, Dpo1 (Saccharolobus solfataricus, UniProt P26811)", "T2 sequence (P26811 1-882)": "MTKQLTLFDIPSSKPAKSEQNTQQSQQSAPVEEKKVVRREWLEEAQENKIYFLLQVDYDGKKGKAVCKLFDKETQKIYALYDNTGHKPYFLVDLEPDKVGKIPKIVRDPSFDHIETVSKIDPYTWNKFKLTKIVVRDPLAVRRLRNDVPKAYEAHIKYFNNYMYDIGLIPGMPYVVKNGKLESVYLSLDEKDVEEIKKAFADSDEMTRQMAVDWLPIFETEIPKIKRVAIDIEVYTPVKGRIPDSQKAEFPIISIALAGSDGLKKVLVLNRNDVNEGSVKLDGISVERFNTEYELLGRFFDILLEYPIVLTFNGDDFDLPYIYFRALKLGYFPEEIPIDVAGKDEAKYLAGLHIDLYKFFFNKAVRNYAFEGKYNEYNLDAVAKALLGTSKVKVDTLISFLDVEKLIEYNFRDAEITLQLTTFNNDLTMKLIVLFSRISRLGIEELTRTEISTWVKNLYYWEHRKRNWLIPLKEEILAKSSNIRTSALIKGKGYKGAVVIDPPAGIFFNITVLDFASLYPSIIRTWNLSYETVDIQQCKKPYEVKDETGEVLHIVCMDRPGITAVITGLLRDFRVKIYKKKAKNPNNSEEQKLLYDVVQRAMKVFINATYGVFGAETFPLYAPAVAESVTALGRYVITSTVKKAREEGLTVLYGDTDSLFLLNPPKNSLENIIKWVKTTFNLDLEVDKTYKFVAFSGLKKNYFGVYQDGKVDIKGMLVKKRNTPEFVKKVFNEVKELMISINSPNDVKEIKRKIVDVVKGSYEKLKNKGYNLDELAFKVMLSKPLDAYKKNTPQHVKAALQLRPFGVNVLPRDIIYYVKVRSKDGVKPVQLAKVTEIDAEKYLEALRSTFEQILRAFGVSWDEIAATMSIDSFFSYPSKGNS", "assay": "Fluorescence-based pol activity assay, Dpo1", "format": "biochemical, Sulfolobus solfataricus", "conditions": "20 μM PNR-7-02"}, "[1]": {"tested_on": "hpol η-deficient HAP-1 cells", "assay": "Cell viability", "format": "cell-based, human", "in_short": "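HAP-1 parental or CRISPR hpol η-null cells in IMDM with 10% FBS and 1% antibiotic/antimycotic, passage 8–10, seeded 5000 cells/well. Next day: CDDP 0–100 μM alone or with 0.1 or 1 μM test compound, 48 h. Cells washed twice in DPBS, then 2 μM Calcein-AM for 30 min at 25 °C; fluorescence ex 490/em 520 nm. Viability as % of untreated. […] Combination index by Chou–Talalay.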"}, "OVCAR3 cells": {"tested_on": "OVCAR3 cells", "assay": "Combined treatment of OVCAR3 cells with CDDP and PNR-7-02", "format": "cell-based, human"}}}
{"smiles": "O=C1NC(=S)NC(=O)C1=Cc1cn(Cc2ccc3ccccc3c2)c2ccc(Cl)cc12", "note": "[PNR-7-02, 5-((5-chloro-1-(naphthalen-2-ylmethyl)-1H-indol-3-yl)methylene)-2-thioxodihydropyrimidine-4,6-(1H,5H)-dione]", "values": [{"measurement": "Pol activity relative to DMSO control, hpol ε", "setting": "hpol ε; 20 μM PNR-7-02, mean (±SD)", "value": "32 (±5) %"}, {"measurement": "Specificity for hpol η over replicative pols (hpol ε)", "setting": "hpol ε; from activity at 20 μM PNR-7-02", "value": "5–10 fold"}, {"measurement": "Effect on catalysis by Dpo1", "setting": "Dpo1", "value": "not affected at all"}, {"measurement": "Pol activity relative to DMSO control, Dpo1", "setting": "Dpo1; mean (±SD)", "value": "118 (±15) %"}, {"measurement": "Effect of adding PNR-7-02 on toxicity of CDDP", "setting": "[1]; hpol η-deficient cells", "value": "does not have a notable effect"}, {"measurement": "Combination index with CDDP", "setting": "[1]; hpol η-deficient cells, 0.1 μM PNR-7-02", "value": 1.02}, {"measurement": "Combination index with CDDP", "setting": "[1]; hpol η-deficient cells, 1 μM PNR-7-02", "value": 0.90}, {"measurement": "EC50", "setting": "[1]; read-out: EC50, cell viability, PNR-7-02 alone, hpol η-deficient HAP-1, 48 h", "value": 5.6, "unit": "µM"}, {"measurement": "Combination index (CI) with CDDP", "setting": "OVCAR3 cells", "value": 0.4}]}
